Measured values reported in ChEMBL document CHEMBL4311987, “Discovery of novel allosteric site and covalent inhibitors of FBPase with potent hypoglycemic effects” (Eur J Med Chem, 2019).
Active and inactive are the calls of the source. The rule behind the calls is not given here.

Key:
[1] = biological target: Fructose-1,6-bisphosphatase 1 (Homo sapiens, UniProt P09467, D128A); experiment: Inhibition of human FBPase D127A mutant expressed in Escherichia coli BL21 (DE3) using FBP as substrate incubated for 5 mins by malachite green dye based spectrophotometry
Sequence of Fructose-1,6-bisphosphatase 1 (Homo sapiens, UniProt P09467, D128A) (P09467 2-338 D128A limits assumed): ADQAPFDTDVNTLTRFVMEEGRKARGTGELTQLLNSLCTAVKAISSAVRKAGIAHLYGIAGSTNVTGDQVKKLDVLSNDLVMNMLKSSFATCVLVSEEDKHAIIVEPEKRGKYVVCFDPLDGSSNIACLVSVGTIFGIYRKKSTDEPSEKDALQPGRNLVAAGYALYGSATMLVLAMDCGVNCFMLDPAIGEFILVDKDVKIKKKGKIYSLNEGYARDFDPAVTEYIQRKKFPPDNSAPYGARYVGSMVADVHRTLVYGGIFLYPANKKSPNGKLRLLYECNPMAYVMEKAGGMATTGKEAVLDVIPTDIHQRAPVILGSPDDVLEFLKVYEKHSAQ
Outline: (§1)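 Recombinant human FBPase (wild type or point mutants) was expressed in E. coli BL21 (DE3), purified and stored in 50% glycerol at -20 °C. Reactions ran 5 min at 37 °C, and released phosphate was read by malachite green.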

[2] = biological target: T1, Fructose-1,6-bisphosphatase 1 (Homo sapiens) (UniProt P09467); experiment: Inhibition of human FBPase expressed in Escherichia coli BL21 (DE3) at 10 times of IC50 using FBP as substrate incubated for 30 to 180 mins mins by malachite green dye based spectrophotometry
T1 sequence (whole entry): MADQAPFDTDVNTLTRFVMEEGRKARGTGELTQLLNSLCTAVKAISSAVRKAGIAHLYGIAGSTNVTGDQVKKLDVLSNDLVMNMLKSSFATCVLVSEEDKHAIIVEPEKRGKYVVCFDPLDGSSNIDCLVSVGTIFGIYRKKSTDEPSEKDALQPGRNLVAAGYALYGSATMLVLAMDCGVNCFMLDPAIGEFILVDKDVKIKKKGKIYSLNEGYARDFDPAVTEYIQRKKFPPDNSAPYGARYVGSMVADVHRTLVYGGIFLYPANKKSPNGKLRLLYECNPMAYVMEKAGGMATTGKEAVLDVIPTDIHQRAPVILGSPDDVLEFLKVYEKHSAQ
Outline: (§2)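 Activity was started with 0.4 mM FBP and 0.8 mM Mg2+. Reactions were stopped with 1 M perchloric acid at 30, 60, 90, 120, 150 and 180 min, and phosphate was then detected by malachite green.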

[3] = biological target: Fructose-1,6-bisphosphatase 1 (Homo sapiens, UniProt P09467, Y259A); experiment: Inhibition of human FBPase Y258A mutant expressed in Escherichia coli BL21 (DE3) using FBP as substrate incubated for 5 mins by malachite green dye based spectrophotometry; outline: as §1
Sequence of Fructose-1,6-bisphosphatase 1 (Homo sapiens, UniProt P09467, Y259A) (P09467 2-338 Y259A limits assumed): as the sequence (P09467 2-338 D128A limits assumed) above, with A127D, Y258A counted along it

[4] = biological target: T1, Fructose-1,6-bisphosphatase 1 (Homo sapiens); experiment: Reversible inhibition of human FBPase expressed in Escherichia coli BL21 (DE3) at 20 times diluted IC50 using FBP as substrate preincubated for 30 to 180 mins followed by 20 fold compound dilution by malachite green dye based spectrophotometry; outline: as §2
[5] = biological target: T1, Fructose-1,6-bisphosphatase 1 (Homo sapiens); experiment: Binding affinity to human FBPase expressed in Escherichia coli BL21 (DE3) incubated for 2 hrs by LC-MS analysis
Homo sapiens = organism: Homo sapiens; experiment: Selectivity index, ratio of IC50 for human FBPase D127A mutant expressed in Escherichia coli BL21 (DE3) to IC50 for human FBPase expressed in Escherichia coli BL21 (DE3)
Outline: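 IC50 values for each FBPase point mutant and for wild-type human FBPase came from the same malachite-green assay. The index is mutant IC50 divided by wild-type IC50.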

[6] = biological target: T1, Fructose-1,6-bisphosphatase 1 (Homo sapiens); experiment: Competitive inhibition of human FBPase expressed in Escherichia coli BL21 (DE3) using FBP as substrate incubated for 5 mins in presence of Mg2+ by malachite green dye based spectrophotometry
Outline: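 Malachite-green phosphate readout of human FBPase (300 nM, E. coli-expressed) in 50 mM Tris-HCl pH 7.4 with 0.4 mM FBP, 5 min at 37 °C. Compound concentration was varied at fixed Mg2+ levels, with Mg2+ raised from 1 mM to 10 mM, to assess competition with Mg2+.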

Hepatocyte [7] = experiment: Inhibition of glucose production in C57BLKS rat Primary hepatocytes at 400 uM incubated for 3 hrs by glucose assay kit method relative to control; format: functional
Outline: (§3)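 Rat primary hepatocytes cultured overnight in DMEM/10% FBS, then pretreated with compounds for 3 h in fresh medium. Switched to glucose-free DMEM with 2 mM sodium pyruvate, 20 mM sodium lactate and compound for 3 h. Medium glucose measured with a kit and normalized to BCA protein. Pathological arm adds 1 µM dexamethasone plus 200 µM cAMP for 3 h. Means ± SEM, n=4.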

Hepatocyte [8] = experiment: Cytotoxicity against C57BLKS rat Primary hepatocytes assessed as cell viability by measuring cellular protein level at 10 to 100 uM in presence of cAMP and Dex by bicinchoninic acid method; format: cell-based
Outline: (§4)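 Primary hepatocytes isolated from rat, cultured overnight in DMEM with 10% FBS, then exposed to compounds. Cellular protein per group measured by bicinchoninic acid (BCA) method as a viability control. The same protein values serve to normalize glucose, TG and TC contents. Pathological stimulation where applicable: 1 µM dexamethasone plus 200 µM cAMP, or 25 mM glucose plus 500 nM insulin for 24 h. Means ± SEM, four independent experiments.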

[9] = Acute toxicity in C57BL/6 mouse assessed as mortality at 600 mg/kg, po observed for 14 days; format: organism-based; conditions: in vivo, 336 h
Outline: (§5)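 Sixteen male C57BL/6 mice, 8 weeks old, were randomised into two groups. Each group got a single oral dose on day 1, either vehicle or 600 mg/kg. Animals were watched for 14 days for mortality, body-weight loss and allergic reactions, against controls.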

Hepatocyte [10] = experiment: Inhibition of lipid accumulation in C57BLKS rat Primary hepatocytes assessed as reduction in insulin and glucose-induced TG level at 10 uM incubated for 24 hrs; format: functional, cell-based
Outline: (§6)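 After overnight culture in DMEM, rat primary hepatocytes pretreated with compounds, then held in 25 mM glucose plus 500 nM insulin for 24 h to induce lipid accumulation. Triglyceride and total cholesterol measured with assay kits and normalized to BCA protein. Means ± SEM of four independent experiments.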

Hepatocyte [11] = experiment: Inhibition of lipid accumulation in C57BLKS rat Primary hepatocytes assessed as reduction in insulin and glucose-induced TG level at 100 uM incubated for 24 hrs; format: functional, cell-based; outline: as §6
Hepatocyte [12] = experiment: Inhibition of glucose production in cAMP and Dex pre-treated C57BLKS rat Primary hepatocytes incubated for 3 hrs by glucose assay kit method; format: functional, cell-based; outline: as §3
[13] = Acute toxicity in C57BL/6 mouse assessed as allergic action at 600 mg/kg, po observed for 14 days; format: organism-based; conditions: in vivo, 336 h; outline: as §5
Hepatocyte [14] = experiment: Inhibition of glucose production in cAMP and Dex pre-treated C57BLKS rat Primary hepatocytes at 100 uM incubated for 3 hrs by glucose assay kit method; format: functional; outline: as §3
Hepatocyte [15] = experiment: Cytotoxicity against C57BLKS rat Primary hepatocytes assessed as cell viability by measuring cellular protein level at 25 to 100 uM in presence of insulin and glucose by bicinchoninic acid method; format: cell-based; outline: as §4
Hepatocyte [16] = experiment: Inhibition of lipid accumulation in C57BLKS rat Primary hepatocytes assessed as reduction in insulin and glucose-induced TC level at 10 uM incubated for 24 hrs; format: functional, cell-based; outline: as §6
Hepatocyte [17] = experiment: Inhibition of glucose production in C57BLKS rat Primary hepatocytes incubated for 3 hrs by glucose assay kit method; format: functional, cell-based; outline: as §3
[18] = Acute toxicity in C57BL/6 mouse assessed as weight loss at 600 mg/kg, po observed for 14 days; format: organism-based; conditions: in vivo, 336 h; outline: as §5
Hepatocyte [19] = experiment: Cytotoxicity against C57BLKS rat Primary hepatocytes assessed as cell viability by measuring cellular protein level at 10 to 300 uM by bicinchoninic acid method; format: cell-based; outline: as §4
Hepatocyte [20] = experiment: Inhibition of lipid accumulation in C57BLKS rat Primary hepatocytes assessed as reduction in insulin and glucose-induced TC level incubated for 24 hrs; format: functional, cell-based; outline: as §6
[21] = biological target: T2, Fructose-1,6-bisphosphatase 1 (Homo sapiens, UniProt P09467); experiment: Binding affinity to human FBPase expressed in Escherichia coli BL21 (DE3) assessed as dissociation constant at 100 uM by UV-visible spectroscopy
T2 sequence (P09467 whole entry): T1 sequence (whole entry)

Row | Structure (SMILES) | IC50 [1] | inhibition [2] | IC50 [3] | inhibition [4] | Activity [5] | Ratio IC50 (Homo sapiens) | inhibition [6] | other results
1 | O=[N+]([O-])/C=C/c1cccc(F)c1 | 4 µM | 100% | 19 µM | Active | Active | 13 | Active | –
2 | CCOC(=O)C(C)(C)Oc1ccc(F)c(/C=C/[N+](=O)[O-])c1 | – | – | 2.9 µM | – | – | – | – | inhibition at 400 µM (Hepatocyte [7]): 90%; Activity (Hepatocyte [8]): Non-Toxic; Activity [9]: Non-Toxic; inhibition (Hepatocyte [10]): Active; inhibition (Hepatocyte [11]): inactive; inhibition (Hepatocyte [12]): Dose-dependent effect; Activity [13]: Non-Toxic; inhibition at 100 µM (Hepatocyte [14]): 95%; Activity (Hepatocyte [15]): Non-Toxic; inhibition (Hepatocyte [16]): Active; inhibition (Hepatocyte [17]): Dose-dependent effect; Activity [18]: Non-Toxic; Activity (Hepatocyte [19]): Non-Toxic; inhibition (Hepatocyte [20]): Dose-dependent effect
3 | N#Cc1ccc(/C=C/[N+](=O)[O-])cc1 | 2 µM | 100% | 1.5 µM | Active | Active | 5.7 | Active | Kd [21]: 54 µM
